What was measured:
Type in all cases: functional, organism-based
[1] = tested on: Human immunodeficiency virus 1; experiment: Anti HIV-1 activity against the virus NL4-3 using fusion assay
Method in brief: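 COS cells (10⁶) electroporated (950 µF, […]) with 2 µg vector expressing HIV-1 NL4-3 envelope, cultured 1 day. Then 10⁴ transfected cells mixed with 7 × 10⁴ MOLT-4 cells. Graded compound concentrations added, 24 h at 37 °C. Multinucleated syncytia counted microscopically over entire well; EC50 from syncytium inhibition.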

[2] = tested on: Human immunodeficiency virus 1; experiment: Anti HIV-1 activity against the virus NL4-3 using MAGI assay; conditions: Human immunodeficiency virus 1, MAGI
Method in brief: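 HeLa-CD4/CCR5/β-gal indicator cells seeded at 10 000/well, grown 1 day in DMEM with G418 (500 µg/mL) and hygromycin (250 µg/mL). Infected with virus dilutions in presence of graded compound concentrations, 2 days at 37 °C. Fixed (1% formaldehyde, 0.2% glutaraldehyde), X-gal stained (0.4 mg/mL). Blue (Tat-expressing) cells counted; EC50 = concentration halving infected-cell number.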

[3] = tested on: Human immunodeficiency virus 1; experiment: Anti HIV-1 activity against infected H9 lymphocyte cells; conditions: Human immunodeficiency virus 1, H9
Method in brief: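 HIV-1 acutely infected H9 lymphocytes cultured with the test agent; EC50 (µM) reported.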

SMILES | EC50 [1] [µM] | EC50 [2] [µM] | EC50 [3] [µM]
C=C(C)[C@@H]1CC[C@]2(C(=O)NCCCCCCCC(=O)OC)CC[C@]3(C)[C@H](CC[C@@H]4[C@@]5(C)CC[C@H](OC(C)=O)C(C)(C)[C@@H]5CC[C@]43C)[C@@H]12 | > 31 | 29.1 | –
C=C(C)[C@@H]1CC[C@]2(C(=O)NCCCCCCCC(=O)N[C@@H](CC(C)C)[C@H](O)CC(=O)O)CC[C@]3(C)[C@H](CC[C@@H]4[C@@]5(C)CC[C@H](O)C(C)(C)[C@@H]5CC[C@]43C)[C@@H]12 | 0.66 | 0.4 | –
C=C(C)[C@@H]1CC[C@]2(C(=O)NCCCCCCCCCCC(=O)N[C@@H](CC(C)C)C(=O)O)CC[C@]3(C)[C@H](CC[C@@H]4[C@@]5(C)CC[C@H](O)C(C)(C)[C@@H]5CC[C@]43C)[C@@H]12 | 0.33 | 0.46 | –
CC(=O)O[C@H]1CC[C@]2(C)[C@H]3CC[C@@H]4[C@H]5[C@H](C(C)C)CC[C@]5(C(=O)NCCCCCCCC(=O)N[C@@H](CC(C)C)[C@H](O)CC(=O)OCc5ccccc5)CC[C@@]4(C)[C@]3(C)CC[C@H]2C1(C)C | > 22 | > 28 | –
C=C(C)[C@@H]1CC[C@]2(C(=O)NCCCCCCCCCCC(=O)O)CC[C@]3(C)[C@H](CC[C@@H]4[C@@]5(C)CC[C@H](O)C(C)(C)[C@@H]5CC[C@]43C)[C@@H]12 | 0.31 | 0.7 | –
C=C(C)[C@@H]1CC[C@]2(C(=O)N[C@@H](CC(C)C)C(=O)O)CC[C@]3(C)[C@H](CC[C@@H]4[C@@]5(C)CC[C@H](O)C(C)(C)[C@@H]5CC[C@]43C)[C@@H]12 | 5.48 | – | 3.22
C=C(C)[C@@H]1CC[C@]2(C(=O)NCCC(=O)O)CC[C@]3(C)[C@H](CC[C@@H]4[C@@]5(C)CC[C@H](O)C(C)(C)[C@@H]5CC[C@]43C)[C@@H]12 | > 38 | > 47 | –
C=C(C)[C@@H]1CC[C@]2(C(=O)NCCC(=O)OC)CC[C@]3(C)[C@H](CC[C@@H]4[C@@]5(C)CC[C@H](OC(C)=O)C(C)(C)[C@@H]5CC[C@]43C)[C@@H]12 | 21.4 | 26.7 | –
C=C(C)[C@@H]1CC[C@]2(C(=O)NCCCCCCCCCCC(=O)N[C@@H](CC(C)C)C(=O)OC)CC[C@]3(C)[C@H](CC[C@@H]4[C@@]5(C)CC[C@H](O)C(C)(C)[C@@H]5CC[C@]43C)[C@@H]12 | > 26 | > 32 | –
C=C(C)[C@@H]1CC[C@]2(C(=O)NCCC(=O)N[C@@H](CC(C)C)C(=O)OC)CC[C@]3(C)[C@H](CC[C@@H]4[C@@]5(C)CC[C@H](O)C(C)(C)[C@@H]5CC[C@]43C)[C@@H]12 | 7.63 | > 38 | –
C=C(C)[C@@H]1CC[C@]2(C(=O)NCCCCCCCCCCC(=O)OC)CC[C@]3(C)[C@H](CC[C@@H]4[C@@]5(C)CC[C@H](OC(C)=O)C(C)(C)[C@@H]5CC[C@]43C)[C@@H]12 | > 29 | 10.2 | –
C=C(C)[C@@H]1CC[C@]2(C(=O)NCCC(=O)N[C@@H](CC(C)C)C(=O)O)CC[C@]3(C)[C@H](CC[C@@H]4[C@@]5(C)CC[C@H](O)C(C)(C)[C@@H]5CC[C@]43C)[C@@H]12 | > 31 | > 39 | –
C=C(C)[C@@H]1CC[C@]2(C(=O)NCCCCCCCC(=O)N[C@@H](CC(C)C)C(=O)O)CC[C@]3(C)[C@H](CC[C@@H]4[C@@]5(C)CC[C@H](O)C(C)(C)[C@@H]5CC[C@]43C)[C@@H]12 | 1.1 | 1.38 | –
C=C(C)[C@@H]1CC[C@]2(C(=O)NCCCCCCCC(=O)N[C@@H](CC(C)C)C(=O)OC)CC[C@]3(C)[C@H](CC[C@@H]4[C@@]5(C)CC[C@H](O)C(C)(C)[C@@H]5CC[C@]43C)[C@@H]12 | 0.86 | 0.52 | –
C=C(C)[C@@H]1CC[C@]2(C(=O)N[C@@H](CC(C)C)C(=O)OC)CC[C@]3(C)[C@H](CC[C@@H]4[C@@]5(C)CC[C@H](OC(C)=O)C(C)(C)[C@@H]5CC[C@]43C)[C@@H]12 | > 32 | > 40 | –
CC(C)C[C@H](NC(=O)CCCCCCCNC(=O)[C@]12CC[C@@H](C(C)C)[C@@H]1[C@H]1CC[C@@H]3[C@@]4(C)CC[C@H](O)C(C)(C)[C@@H]4CC[C@@]3(C)[C@]1(C)CC2)[C@H](O)CC(=O)O | 0.4 | 0.33 | –
Cc1cn([C@H]2C[C@H](N=[N+]=[N-])[C@@H](CO)O2)c(=O)[nH]c1=O [ZIDOVUDINE] | > 75 | 0.075 | –
